Molecules are shown by their SMILES. Read-outs that look alike come from different tables or passages of the source.

Series [1] has as its system T. gondii type I RH strain. The experiment in a line: In vitro T. gondii type I RH. In kind it is cell-based, Toxoplasma gondii. To be noted: for IC50: Toxoplasma gondii, HFF; for reduction of T. gondii parasite growth: 11 μM, added immediately after infection, 48 h, HFF cells; for SI T. gondii (selectivity index): SI = IC50 HCT-8 (or HFF)/IC50 parasite (at 0 h p.i.). The method, boiled down:
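Single-concentration screen: confluent HFF monolayers in IMDM were infected with about 5 × 10³ RH-YFP tachyzoites per well, and test compound (11 μM final, in DMSO) was added immediately. Controls were atovaquone at 0.5 μM, DMSO vehicle and uninfected background wells. After 48 h at 37 °C with 5% CO₂, YFP was quantified from 9 thresholded 20× images per well. Percent inhibition was taken against DMSO; triplicates, repeated at least thrice.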

The nature of series [2]: WST-1 cytotoxicity assay in uninfected HCT-8 cells. The settings on record: human. In kind it is cell-based. The method, boiled down:
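HCT-8 cells (5 × 10⁴/well) were grown overnight at 37 °C, 5% CO₂ in phenol-red-free RPMI-1640 with added glucose, bicarbonate, pyruvate and 10% heat-inactivated FBS. They were treated with test compound (20 μM screen or dose range) or DMSO for 48 h. WST-1 was then added for 1 h at 37 °C in the dark, and absorbance read at 440 nm (reference 690 nm). % toxicity = (OD_DMSO − OD_compound)/OD_DMSO × 100. IC50 by nonlinear regression of triplicate means.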
On the technique in general: Formazan colour is commonly taken as a measure of viable cells.

A short description of series [3]: WST-1 cytotoxicity assay in uninfected HFF cells. It counts as cell-based. To be noted: human.
Series [4] deals with C. parvum AUCP-1 isolate. Description: In vitro C. parvum growth inhibition in HCT-8 cells, immunofluorescence assay. It counts as cell-based, Cryptosporidium parvum. The settings on record: for IC50: Cryptosporidium parvum; for SI C. parvum (selectivity index): SI = IC50 HCT-8 (or HFF)/IC50 parasite (at 0 h p.i.). The method, boiled down: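 Confluent HCT-8 monolayers in supplemented RPMI-1640 infected with 10⁵ freshly excysted sporozoites per well. […] After 72 h, cells were fixed in methanol-acetic acid (9:1), permeabilised, blocked with 5% goat serum and stained overnight at 4 °C with fluorescein anti-C. parvum antibody. Imaged at 20×, triplicates, three assays, nonlinear regression IC50; SI = host-cell IC50/parasite IC50 (0 h p.i.).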

Series [5] has as its system T. gondii type II ME49 strain. The experiment in a line: In vitro T. gondii type II ME49. It counts as cell-based. To be noted: Toxoplasma gondii, HFF, 48 h, read-out: IC50 against T. gondii Type II (ME49) in HFF cells.
Series [6] has as its system T. gondii Type II (ME49) cysts in rats' brains. In kind it is in vivo, Toxoplasma gondii. To be noted: JS-2-41 3 mg/kg; for reduction in the number of Toxoplasma cysts in the brain: infected rats, 14 days of treatment, JS-2-44 4 mg/kg i.p.; for decrease in brain cysts compared to untreated rats: male Brown Norway rats, i.p. daily for 14 days, JS-2-44 4 mg/kg. A digest of the protocol:
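Male Brown Norway rats, 4 weeks old, were acclimatised 7 days, then inoculated i.m. with 5 × 10⁴ ME49 tachyzoites in 0.1 ml PBS. Once brain cysts were confirmed in two untreated rats, groups (n = 3) received daily i.p. test compound or atovaquone (5 mg/kg) in 0.2 ml 5% DMSO/PBS for 2 weeks; untreated rats got vehicle. Brains were homogenised in 5 ml PBS, cysts counted in 50 μl on 3 slides (10×) and scaled to total volume. One-way ANOVA with Dunnett.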

Where [7] appears, read: read-out: Parasite IC50 T. gondii 0h p.i.
[8] abbreviates: read-out: Parasite IC50 T. gondii 2h p.i.
[9] abbreviates: HCT-8, read-out: Parasite IC50 C. parvum 0h p.i.
Where [10] appears, read: HCT-8, read-out: Parasite IC50 C. parvum 2h p.i.

As a reminder, the IC50 is the midpoint of a concentration-inhibition curve. In the case of `O=C1C(O)=C([C@H]2CC[C@H](c3ccc(Cl)cc3)CC2)C(=O)c2ccccc21` [ATQ, atovaquone, reference compound], the IC50 in series [1] (setting [7]) stood at 0.084 µM; in series [1] (setting [8]) it was 0.087 µM.

In series [2], `C#CC(C)(C)NC(=O)c1cc2c(F)cc(F)cc2[nH]1` [JS-2-15, 4,6-Difluoro-N-(2-methylbut-3-yn-2-yl)-1H-indole-2-carboxamide] yielded an IC50 at 48 h of 109 µM.

Turning to `CC(C)(NC(=O)c1cc2c(F)cc(F)cc2[nH]1)c1cn(Cc2ccccc2)nn1` [JS-2-18, N-(2-(1-Benzyl-1H-1,2,3-triazol-4-yl)propan-2-yl)-4,6-difluoro-1H-indole-2-carboxamide], in series [2], the IC50 at 48 h came out at 205 µM.

On to `CC(C)(NC(=O)c1cc2c(F)cc(F)cc2[nH]1)c1cn(C23CC4CC(CC(C4)C2)C3)nn1` [JS-2-19, N-(2-(1-(Adamantan-1-yl)-1H-1,2,3-triazol-4-yl)propan-2-yl)-4,6-difluoro-1H-indole-2-carboxamide], for which the “reduction of T. gondii parasite growth” value in series [1] is “over 50%”. Also, in series [1], the “SI T. gondii (selectivity index)” value was 12.66. The IC50 in series [1] (setting [7]) turned out to be 8.51 µM; in series [1] (setting [8]) it was 10.6 µM. In addition, inhibition in series [3] was half-maximal at 108 µM (IC50 at 48 h).

On to `C#CC(C)(C)NC(=O)c1cc2c(Cl)cc(Cl)cc2[nH]1` [JS-2-22, 4,6-Dichloro-N-(2-methylbut-3-yn-2-yl)-1H-indole-2-carboxamide], for which the IC50 in series [4] (setting [9]) is 12.3 µM; in series [4] (setting [10]), 12.5 µM. Besides, the “SI C. parvum (selectivity index)” value in series [4] was 8.24. The same compound came in with an IC50 at 48 h in series [2] of 101 µM.

`CC(C)(NC(=O)c1cc2c(F)cc(F)cc2[nH]1)c1cn(Cc2ccccc2Cl)nn1` [JS-2-25, N-(2-(1-(2-Chlorobenzyl)-1H-1,2,3-triazol-4-yl)propan-2-yl)-4,6-difluoro-1H-indole-2-carboxamide] displayed an IC50 at 48 h in series [2] of 107 µM.

Consider `CC(C)(NC(=O)c1cc2c(Cl)cc(Cl)cc2[nH]1)c1cn(Cc2ccccc2)nn1` [JS-2-27, N-(2-(1-Benzyl-1H-1,2,3-triazol-4-yl)propan-2-yl)-4,6-dichloro-1H-indole-2-carboxamide], for which the IC50 was 9.37 µM in series [4] (setting [9]) and 10.7 µM in series [4] (setting [10]). For the same compound, the “SI C. parvum (selectivity index)” value in series [4] was 27.09. For the same compound, the IC50 at 48 h in series [2] stood at 254 µM.

For the compound `CC(C)(NC(=O)c1cc2c(Cl)cc(Cl)cc2[nH]1)c1cn(Cc2ccccc2Cl)nn1` [JS-2-28, 4,6-Dichloro-N-(2-(1-(2-chlorobenzyl)-1H-1,2,3-triazol-4-yl)propan-2-yl)-1H-indole-2-carboxamide], in series [1], the “reduction of T. gondii parasite growth” value is reported as “over 50%”. For the same compound, the IC50 was 11.6 µM in series [1] (setting [7]), 19.2 µM in series [1] (setting [8]), 8.32 µM in series [4] (setting [9]) and 8.59 µM in series [4] (setting [10]). Also, the “SI C. parvum (selectivity index)” value in series [4] was 28.05. Also, the results for the IC50 at 48 h in series [2] and in series [3] were 233 µM and 209 µM, respectively.

With `CC(C)(NC(=O)c1cc2c(Cl)cc(Cl)cc2[nH]1)c1cn(Cc2cccc(Cl)c2)nn1` [JS-2-30, 4,6-Dichloro-N-(2-(1-(3-chlorobenzyl)-1H-1,2,3-triazol-4-yl)propan-2-yl)-1H-indole-2-carboxamide], the “reduction of T. gondii parasite growth” value in series [1] is recorded as “over 50%”. The IC50 is 5.43 µM in series [1] (setting [7]), 6.32 µM in series [1] (setting [8]), 5.05 µM in series [4] (setting [9]) and 5.86 µM in series [4] (setting [10]). In addition, the “SI C. parvum (selectivity index)” value in series [4] is recorded as 38.16. The results for the IC50 at 48 h in series [2] and in series [3] were 193 µM and 268 µM, respectively.

Regarding `CC(C)(NC(=O)c1cc2c(Cl)cc(Cl)cc2[nH]1)c1cn(C23CC4CC(CC(C4)C2)C3)nn1` [JS-2-31, N-(2-(1-(Adamantan-1-yl)-1H-1,2,3-triazol-4-yl)propan-2-yl)-4,6-dichloro-1H-indole-2-carboxamide], in series [1], the “reduction of T. gondii parasite growth” value is reported as “over 50%” and the “SI T. gondii (selectivity index)” value is given as 17.15. For the same compound, the IC50 in series [1] (setting [7]) was 7.88 µM. Moreover, the IC50 in series [1] (setting [8]) was 12.1 µM. In series [3], this compound returned an IC50 at 48 h of 135 µM.

Consider `c1ccc(-c2cn(C34CC5CC(CC(C5)C3)C4)nn2)cc1` [JS-2-40, 1-(Adamantan-1-yl)-4-phenyl-1H-1,2,3-triazole], for which, in series [2], the midpoint of inhibition, the IC50 at 48 h, lay at 135 µM.

With `CC1(C)COC(c2ccc(-c3cn(C45CC6CC(CC(C6)C4)C5)nn3)cc2)OC1` [JS-2-41, 1-(Adamantan-1-yl)-4-(4-(5,5-dimethyl-1,3-dioxan-2-yl)phenyl)-1H-1,2,3-triazole], the “reduction of T. gondii parasite growth” value in series [1] is “over 50%”. Moreover, the results for the IC50 in series [1] (setting [7]), in series [1] (setting [8]) and in series [5] were 1.94 µM, 2.15 µM and 1.5 µM, respectively. The compound also registered an IC50 at 48 h in series [3] of 168 µM. Moreover, the “reduction in the number of Toxoplasma cysts in the brain” value in series [6] is listed as “over 90%”. Also, the “decrease in brain cysts compared to untreated rats” value in series [6] stood at 10 fold.

`CC(C)(NC(=O)c1cc2c(F)cc(F)cc2[nH]1)c1cn(Cc2ccc(Cl)c(Cl)c2)nn1` [JS-2-43, N-(2-(1-(3,4-Dichlorobenzyl)-1H-1,2,3-triazol-4-yl)propan-2-yl)-4,6-difluoro-1H-indole-2-carboxamide] yielded an IC50 at 48 h in series [2] of 174 µM.

In the case of `CC(C)(NC(=O)c1cc2c(Cl)cc(Cl)cc2[nH]1)c1cn(Cc2ccc(Cl)c(Cl)c2)nn1` [JS-2-44, 4,6-Dichloro-N-(2-(1-(3,4-dichlorobenzyl)-1H-1,2,3-triazol-4-yl)propan-2-yl)-1H-indole-2-carboxamide], the IC50 in series [1] (setting [7]) was found to be 2.95 µM; in series [1] (setting [8]), 3.24 µM; in series [5], 10.6 µM; in series [4] (setting [9]), 7.63 µM; in series [4] (setting [10]), 9.12 µM. For the same compound, the “SI C. parvum (selectivity index)” value in series [4] was found to be 27.48. The IC50 at 48 h in series [2] worked out at 210 µM; in series [3], 209 µM. Besides, the “reduction in the number of Toxoplasma cysts in the brain” value in series [6] is listed as “over 90%”. The “decrease in brain cysts compared to untreated rats” value in series [6] was 10 fold.

On to `NC[C@@H]1O[C@H](O[C@H]2[C@@H](O)[C@H](O[C@@H]3[C@@H](O)[C@H](N)C[C@H](N)[C@H]3O[C@H]3O[C@H](CO)[C@@H](O)[C@H](O)[C@H]3N)O[C@@H]2CO)[C@H](N)[C@@H](O)[C@@H]1O` [PMO, paromomycin, reference compound], for which the IC50 in series [4] (setting [9]) worked out at 220 µM; in series [4] (setting [10]), 227 µM.
